The values that follow come from ChEMBL document CHEMBL1133553, “Synthesis and transporter binding properties of bridged piperazine analogues of 1-[2-[bis(4-fluorophenyl)methoxy]ethyl]-4-(3-phenylpropyl)piperazine (GBR 12909)” (J Med Chem, 2000).

The target in test [1] is T1, Sodium-dependent dopamine transporter (Rattus norvegicus, UniProt P23977). Description: Binding affinity for rat Dopamine transporter. Summed up: (§1)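 Drugs and blockers prepared in 55.2 mM sodium phosphate buffer, pH 7.4, with 1 mg/mL BSA. Radioligand prepared in the same buffer with chymostatin, leupeptin, EDTA and EGTA. Triplicate incubations ran 18-24 h at 4 °C (equilibrium) in 1 mL, then were filtered over GF/B filters presoaked in 2% polyethylenimine.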

Test [2] deals with T2, Monoamine transporters; serotonin & dopamine (Rattus norvegicus) (UniProt P31652+P23977). Description: Ratio of reuptake of 5-HT to that of DA. The test is classed as functional.
The target in test [3] is T2, Monoamine transporters; serotonin & dopamine (Rattus norvegicus). Put plainly: Ratio of binding affinity of 5-HT to that of DA. The test is classed as protein assay.
Test [4] deals with T3, Sodium-dependent serotonin transporter (Rattus norvegicus, UniProt P31652). Description: Inhibition of [3H]5-HT reuptake in whole rat brain (minus cerebellum) homogenate. The test is classed as functional, tissue-based.
The target of test [5] is T3, Sodium-dependent serotonin transporter. Put plainly: Binding affinity for rat 5-hydroxytryptamine transporter. The method in brief: as §1
Test [6] deals with T1, Sodium-dependent dopamine transporter. Description: Inhibition of [3H]DA reuptake in rat caudate homogenate. It counts as functional, tissue-based.

T1 sequence (P23977 whole entry): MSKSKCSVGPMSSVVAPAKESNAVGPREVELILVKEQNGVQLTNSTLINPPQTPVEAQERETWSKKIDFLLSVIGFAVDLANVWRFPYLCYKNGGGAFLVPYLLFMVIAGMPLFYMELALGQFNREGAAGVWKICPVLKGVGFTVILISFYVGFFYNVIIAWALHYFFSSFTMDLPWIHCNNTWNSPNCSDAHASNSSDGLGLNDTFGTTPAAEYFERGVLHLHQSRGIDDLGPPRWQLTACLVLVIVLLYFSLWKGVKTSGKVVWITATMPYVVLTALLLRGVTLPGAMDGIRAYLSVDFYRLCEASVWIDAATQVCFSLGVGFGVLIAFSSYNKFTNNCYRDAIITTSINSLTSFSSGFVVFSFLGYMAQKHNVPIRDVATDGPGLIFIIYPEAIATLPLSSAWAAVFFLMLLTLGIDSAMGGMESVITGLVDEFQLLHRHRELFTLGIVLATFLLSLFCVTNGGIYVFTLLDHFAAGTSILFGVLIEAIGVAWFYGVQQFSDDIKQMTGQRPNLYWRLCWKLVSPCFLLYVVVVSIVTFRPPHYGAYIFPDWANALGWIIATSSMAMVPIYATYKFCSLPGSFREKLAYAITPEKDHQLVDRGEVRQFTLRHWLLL
T2 sequence (P23977 whole entry, looked up): as the sequence (P23977 whole entry) above
T2 sequence (P31652 whole entry, looked up): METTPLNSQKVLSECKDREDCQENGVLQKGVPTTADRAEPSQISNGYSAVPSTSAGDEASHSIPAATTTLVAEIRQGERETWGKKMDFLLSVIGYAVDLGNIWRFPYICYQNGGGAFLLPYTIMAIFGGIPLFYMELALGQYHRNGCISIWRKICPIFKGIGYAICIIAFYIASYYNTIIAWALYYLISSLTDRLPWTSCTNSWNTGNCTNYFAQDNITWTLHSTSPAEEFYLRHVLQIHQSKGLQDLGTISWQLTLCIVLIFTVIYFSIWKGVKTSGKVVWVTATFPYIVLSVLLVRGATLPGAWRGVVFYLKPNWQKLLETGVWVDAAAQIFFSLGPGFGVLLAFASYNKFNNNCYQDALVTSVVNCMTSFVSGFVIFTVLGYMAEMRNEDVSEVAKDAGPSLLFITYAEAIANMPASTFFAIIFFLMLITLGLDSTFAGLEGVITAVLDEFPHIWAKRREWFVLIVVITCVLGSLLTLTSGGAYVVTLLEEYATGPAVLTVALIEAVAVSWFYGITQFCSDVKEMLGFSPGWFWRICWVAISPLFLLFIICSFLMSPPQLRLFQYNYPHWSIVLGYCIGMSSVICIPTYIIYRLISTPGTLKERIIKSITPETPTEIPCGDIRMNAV
T3 sequence (P31652 whole entry): as the sequence (P31652 whole entry, looked up) above

The IC50 is the point on the concentration scale where inhibition reaches its midpoint. In the case of `Fc1ccc(C(OCCN2CC3CC2CN3CCCc2ccccc2)c2ccc(F)cc2)cc1` (stereo not given), the concentration for half-maximal inhibition (IC50) in test [1] is 0.127 µM; in test [4] it was 0.173 µM; in test [5], 0.203 µM; in test [6], 0.113 µM. The Ratio in test [2] came to 1.5; in test [3], 1.6.

With `c1ccc(CCCN2C3CCC2CN(CCOC(c2ccccc2)c2ccccc2)CC3)cc1` (stereo not given), the IC50 is 0.032 µM in test [1], 2.3 µM in test [4], 1.32 µM in test [5] and 0.087 µM in test [6]. Further, the Ratio in test [2] was found to be 26; in test [3], 41.

Consider `Fc1ccc(C(OCCN2CC3CCC(C2)N3Cc2cc3ccccc3[nH]2)c2ccc(F)cc2)cc1`, for which the IC50 in test [1] stood at 0.0014 µM; in test [4], 0.645 µM; in test [5], 0.104 µM; in test [6] it was 0.04 µM. The Ratio came out at 16 in test [2] and 74 in test [3].

Take `CN1C2CCC1CN(CCOC(c1ccccc1)c1ccccc1)CC2` (stereo not given): the half-inhibitory concentration (IC50) came out at 0.307 µM in test [1], 6.15 µM in test [4], 17 µM in test [5] and 0.928 µM in test [6]. Also, the Ratio in test [2] is 6.6; in test [3] it was 56.

For the compound `CN1CC2CC1CN2CCOC(c1ccc(F)cc1)c1ccc(F)cc1` (stereo not given), the concentration for half-maximal inhibition (IC50) was 0.121 µM in test [1], 2.15 µM in test [4], 1.7 µM in test [5] and 0.125 µM in test [6]. The results for the Ratio in test [2] and in test [3] were 17 and 14, respectively.

As for `c1ccc(CCCN2CC3CC2CN3CCOC(c2ccccc2)c2ccccc2)cc1` (stereo not given), the IC50 is 0.223 µM in test [1], 0.912 µM in test [4], 0.72 µM in test [5] and 0.198 µM in test [6]. For the same compound, the Ratio in test [2] amounted to 5; in test [3] it was 3.

`CN1C2CCC1CN(CCOC(c1ccc(F)cc1)c1ccc(F)cc1)C2`: the IC50 in test [1] stood at 0.008 µM; in test [4], 0.898 µM; in test [5] it was 0.705 µM; in test [6], 0.0096 µM. The values for the Ratio in test [2] and in test [3] were 93 and 88, respectively.

With `Fc1ccc(C(OCCN2CC3CCC(C2)N3C/C=C/c2ccco2)c2ccc(F)cc2)cc1`, the concentration for half-maximal inhibition (IC50) in test [1] stood at 0.0055 µM; in test [4] it was 0.299 µM; in test [5] it was 0.146 µM; in test [6], 0.024 µM. Besides, the Ratio was determined as 13 in test [2] and 27 in test [3].

As to `Fc1ccc(C(OCCN2CC3CCC(C2)N3C/C=C/c2cccs2)c2ccc(F)cc2)cc1`, the IC50 in test [1] amounted to 0.004 µM; in test [4], 0.268 µM; in test [5], 0.046 µM; in test [6], 0.028 µM. Further, the results for the Ratio in test [2] and in test [3] were 10 and 12, respectively.

As to `Fc1ccc(C(OCCN2CC3CCC(C2)N3CCCc2ccccc2)c2ccc(F)cc2)cc1`, the IC50 in test [1] amounted to 0.0082 µM; in test [4], 0.506 µM; in test [5], 0.077 µM; in test [6], 0.219 µM.

With `c1ccc(CCCN2C3CCC2CN(CCOC(c2ccccc2)c2ccccc2)C3)cc1`, the half-inhibitory concentration (IC50) in test [1] amounted to 0.018 µM; in test [4], 1.39 µM; in test [5] it was 0.74 µM; in test [6], 0.024 µM. Besides, the values for the Ratio in test [2] and in test [3] were 58 and 42, respectively.

On to `Fc1ccc(C(OCCN2CC3CCC(C2)N3C/C=C/c2cccnc2)c2ccc(F)cc2)cc1`, for which the half-maximal inhibitory concentration (IC50) in test [1] stood at 0.012 µM; in test [4], 0.968 µM; in test [5], 0.395 µM; in test [6] it was 0.024 µM. Besides, the Ratio was found to be 40 in test [2] and 33 in test [3].

In the case of `c1ccc(C(OCCN2CCC3CCC(C2)N3)c2ccccc2)cc1` (stereo not given), the half-inhibitory concentration (IC50) in test [1] is 0.431 µM; in test [4], 3.96 µM; in test [5], 6.06 µM; in test [6], 0.26 µM. The values for the Ratio in test [2] and in test [3] were 15 and 14, respectively.

Consider `CN1C2CCC1CN(CCOC(c1ccc(F)cc1)c1ccc(F)cc1)CC2` (stereo not given), for which the IC50 is 0.089 µM in test [1], 1.67 µM in test [4], 1.9 µM in test [5] and 0.036 µM in test [6]. The figures for the Ratio in test [2] and in test [3] were 47 and 21, respectively.

Regarding `CN1C2CCC1CN(CCOC(c1ccccc1)c1ccccc1)C2`, the 50% inhibitory concentration (IC50) in test [1] is 0.111 µM; in test [4] it was 13.7 µM; in test [5] it was 6.4 µM; in test [6], 1.14 µM. In addition, the Ratio in test [2] was found to be 12; in test [3] it was 58.

Turning to `Fc1ccc(C(OCCN2CCC3CCC(C2)N3CCCc2ccccc2)c2ccc(F)cc2)cc1` (stereo not given), the IC50 in test [1] turned out to be 0.13 µM; in test [4], 2.08 µM; in test [5] it was 0.843 µM; in test [6], 0.047 µM. The Ratio in test [2] was determined as 44; in test [3] it was 6.5.

With `CN1CC2CC1CN2CCOC(c1ccccc1)c1ccccc1` (stereo not given), the half-inhibitory concentration (IC50) in test [1] stood at 1.17 µM; in test [4], 28 µM; in test [5], 33 µM; in test [6] it was 0.83 µM. In addition, the results for the Ratio in test [2] and in test [3] were 33 and 29, respectively.
